For one data set, the system named is Hepatitis C virus. Briefly: Inhibition of HCV subgenomic RNA replication in Huh5-2 cells after 48 hrs by replicon assay. The class given is functional, organism-based, Hepacivirus hominis. The note with it: Huh-5-2, 48 h. In a few lines:
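Huh-5-2 cells (Huh-7-derived, genotype 1b subgenomic replicon with luciferase reporter) seeded at 5 × 10^3 per well in DMEM with 10% FBS, 37 °C, 5% CO2; compounds added next day, 48 h exposure; luciferase activity read. EC50 is the concentration reducing replication by 50%. Triplicate, mean of three experiments.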
A general note: Replicon systems follow genome replication, usually without infectious particles.

Data set [1] is described as follows: Plasma concentration in rat at 30 mg/kg, po after 2 hrs. The class given is ADME, organism-based. Also on record: dose 30 mg/kg, route oral. In a few lines:
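Rats dosed orally at 30 mg/kg; plasma sampled at 1 and 2 h; n = 2 or 3.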

For data set [2], the target named is T1, Cytochrome P450 3A4 (Homo sapiens, UniProt P08684). Briefly: Inhibition of CYP450 3A4. The class given is ADME.
In data set [3] the target is RNA-directed RNA polymerase (Hepacivirus hominis, UniProt O39930). Briefly: Inhibition of HCV 1a NS5B RNA dependent RNA polymerase. Also on record: species or system Hepatitis C virus subtype 1a. In a few lines:
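IC50 from the mean of four independent experiments; standard deviations within 30% of the mean.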

The target of data set [4] is T2, DNA polymerase subunit gamma-1 (Homo sapiens, UniProt P54098).
T2 sequence (P54098 whole entry): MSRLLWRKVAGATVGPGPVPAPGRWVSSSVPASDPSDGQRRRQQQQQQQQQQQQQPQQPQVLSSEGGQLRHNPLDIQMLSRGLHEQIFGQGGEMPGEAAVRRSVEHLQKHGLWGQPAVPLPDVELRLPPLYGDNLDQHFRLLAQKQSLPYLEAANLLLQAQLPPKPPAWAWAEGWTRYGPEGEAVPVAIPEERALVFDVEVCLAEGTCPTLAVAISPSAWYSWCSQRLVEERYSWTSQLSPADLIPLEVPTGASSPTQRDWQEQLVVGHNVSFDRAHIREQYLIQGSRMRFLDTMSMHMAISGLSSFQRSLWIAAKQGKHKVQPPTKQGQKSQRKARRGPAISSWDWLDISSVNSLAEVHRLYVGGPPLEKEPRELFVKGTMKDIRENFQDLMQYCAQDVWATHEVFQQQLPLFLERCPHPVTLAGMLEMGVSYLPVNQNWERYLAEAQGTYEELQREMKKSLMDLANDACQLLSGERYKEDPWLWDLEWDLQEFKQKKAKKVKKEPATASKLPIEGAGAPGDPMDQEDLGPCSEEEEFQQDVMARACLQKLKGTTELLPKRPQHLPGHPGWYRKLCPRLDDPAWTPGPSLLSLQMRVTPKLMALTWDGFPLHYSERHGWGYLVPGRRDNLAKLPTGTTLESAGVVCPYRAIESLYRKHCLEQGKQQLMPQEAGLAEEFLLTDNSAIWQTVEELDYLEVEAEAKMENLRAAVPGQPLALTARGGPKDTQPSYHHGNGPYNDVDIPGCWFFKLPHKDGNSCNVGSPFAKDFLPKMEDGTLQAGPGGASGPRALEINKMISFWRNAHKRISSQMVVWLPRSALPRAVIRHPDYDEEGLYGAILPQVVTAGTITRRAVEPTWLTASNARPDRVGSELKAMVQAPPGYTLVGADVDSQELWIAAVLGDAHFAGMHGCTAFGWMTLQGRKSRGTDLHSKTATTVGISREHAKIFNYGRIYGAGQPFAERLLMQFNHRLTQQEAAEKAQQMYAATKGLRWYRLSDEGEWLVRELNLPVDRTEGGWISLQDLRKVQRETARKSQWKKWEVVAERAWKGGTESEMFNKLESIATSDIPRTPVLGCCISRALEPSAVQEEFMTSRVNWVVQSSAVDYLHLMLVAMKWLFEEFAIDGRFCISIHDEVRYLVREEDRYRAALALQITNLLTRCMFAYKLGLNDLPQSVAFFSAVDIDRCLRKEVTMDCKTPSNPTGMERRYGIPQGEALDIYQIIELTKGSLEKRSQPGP
Briefly: Inhibition of DNA polymerase gamma.

For data set [5], the target named is T1, Cytochrome P450 3A4. Briefly: Induction of CYP450 3A4. The class given is ADME.
A further data set deals with Cytochrome P450 2D6 (Homo sapiens, UniProt P10635). The data set is described as follows: Induction of CYP450 2D6. Type of data set: ADME.

The values below come from ChEMBL document CHEMBL1138950, “Benzimidazole derivatives bearing substituted biphenyls as hepatitis C virus NS5B RNA-dependent RNA polymerase inhibitors: structure-activity relationship studies and identification of a potent and highly selective inhibitor JTK-109” (J Med Chem, 2006).

The term EC50 denotes the concentration needed to bring the measured effect to its halfway point. Broadly, the IC50 is the midpoint of a concentration-inhibition curve. Higher therefore signals weaker potency.

Bounds are passed on as bounds.

T1 sequence (P08684 whole entry): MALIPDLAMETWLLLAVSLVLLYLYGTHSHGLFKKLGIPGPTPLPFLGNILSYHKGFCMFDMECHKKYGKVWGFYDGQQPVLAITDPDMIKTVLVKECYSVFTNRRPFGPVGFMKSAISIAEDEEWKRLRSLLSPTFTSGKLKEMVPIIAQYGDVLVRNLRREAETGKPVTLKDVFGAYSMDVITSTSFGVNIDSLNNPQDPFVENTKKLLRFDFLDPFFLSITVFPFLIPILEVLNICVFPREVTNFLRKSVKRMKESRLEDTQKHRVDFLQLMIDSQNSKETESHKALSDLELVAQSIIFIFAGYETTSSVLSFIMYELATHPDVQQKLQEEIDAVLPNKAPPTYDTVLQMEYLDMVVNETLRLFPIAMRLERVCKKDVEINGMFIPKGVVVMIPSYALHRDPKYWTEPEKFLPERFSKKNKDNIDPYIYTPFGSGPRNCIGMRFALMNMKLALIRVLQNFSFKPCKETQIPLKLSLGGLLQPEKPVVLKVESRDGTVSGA
Cytochrome P450 2D6, sequence (P10635 whole entry): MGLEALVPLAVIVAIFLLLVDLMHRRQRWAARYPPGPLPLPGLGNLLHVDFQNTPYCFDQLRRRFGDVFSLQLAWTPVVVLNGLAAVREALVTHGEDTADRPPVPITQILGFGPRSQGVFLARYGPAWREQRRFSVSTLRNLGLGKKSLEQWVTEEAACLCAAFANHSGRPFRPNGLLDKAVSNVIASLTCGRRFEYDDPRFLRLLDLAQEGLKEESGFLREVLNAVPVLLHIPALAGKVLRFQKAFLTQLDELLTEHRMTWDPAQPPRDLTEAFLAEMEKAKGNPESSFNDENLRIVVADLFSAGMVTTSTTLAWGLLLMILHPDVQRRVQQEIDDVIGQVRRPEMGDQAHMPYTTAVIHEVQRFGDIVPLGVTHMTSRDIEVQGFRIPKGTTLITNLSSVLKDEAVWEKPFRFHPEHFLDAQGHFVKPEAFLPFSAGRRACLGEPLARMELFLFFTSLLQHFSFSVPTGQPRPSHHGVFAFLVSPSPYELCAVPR
RNA-directed RNA polymerase, sequence (O39930 whole entry): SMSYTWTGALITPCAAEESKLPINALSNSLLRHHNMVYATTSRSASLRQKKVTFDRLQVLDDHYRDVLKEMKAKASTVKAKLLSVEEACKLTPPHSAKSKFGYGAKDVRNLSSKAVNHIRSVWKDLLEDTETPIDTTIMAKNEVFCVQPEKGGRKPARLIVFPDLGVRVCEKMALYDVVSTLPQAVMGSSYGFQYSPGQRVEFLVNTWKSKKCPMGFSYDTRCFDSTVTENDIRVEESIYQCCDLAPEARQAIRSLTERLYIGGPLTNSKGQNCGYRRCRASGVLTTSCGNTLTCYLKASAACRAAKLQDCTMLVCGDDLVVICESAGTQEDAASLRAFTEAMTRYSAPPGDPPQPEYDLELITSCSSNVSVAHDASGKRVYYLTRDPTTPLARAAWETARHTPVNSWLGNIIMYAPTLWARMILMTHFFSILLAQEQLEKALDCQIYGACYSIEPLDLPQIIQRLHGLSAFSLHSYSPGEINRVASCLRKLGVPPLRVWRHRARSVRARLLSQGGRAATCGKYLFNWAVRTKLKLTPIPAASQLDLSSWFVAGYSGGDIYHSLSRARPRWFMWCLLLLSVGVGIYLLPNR

On to `O=C(O)c1ccc2c(c1)nc(-c1ccc(OCc3cc(N4CCCC4=O)ccc3-c3ccc(Cl)cc3)cc1F)n2C1CCCCC1`, for which the EC50 in the data set on Hepatitis C virus came to 320 nM. The compound also returned a concentration at 2 h in data set [1] of 4.5 µM. The Inhibition entry at Cytochrome P450 3A4 [2] is reported as “Not Active”. In addition, the IC50 in data set [3] was 62 nM; in data set [4], greater than 10000 nM. The Activity entry at Cytochrome P450 3A4 [5] and on Cytochrome P450 2D6 was “Not Active” each time.
